# Measurements from different studies.
# Protocols differ between the studies behind these lines.
# Target: Activin receptor type-2A (ACVR2A, Homo sapiens, UniProt P27037)
Compound,read-out,technique,tested at,remaining binding [%]
CNC(=O)[C@@H]1CC[C@@H](n2c(-c3ccc4cnccc4c3)nc3ccc(C(=O)NCc4cccc(C(N)=O)c4)cc32)C1,binding,competition with immobilised ligand,1 µM,100
O=C(Nc1cccnn1)N1CCC(=Cc2cccc(Oc3ccc(C(F)(F)F)cn3)c2)CC1,cell-free assay,competition with immobilised ligand,1 µM,100
C[C@@H](c1ccc(-n2cnc3c(N)ncnc32)cc1)N1CCc2nn(C)c(Cc3ccccc3)c2C1=O,binding,competition with immobilised ligand,0.1 µM,92
O=C(NCCCN1CCOCC1)c1ccc(Nc2ncc(Cl)c(-c3ccc(Cl)s3)n2)cc1,binding,competition with immobilised ligand,1 µM,90
O=C(NCCCC1CCCCC1)c1ccc(CNC(=O)c2cnn(-c3ccccc3)c2C(F)(F)F)cc1,cell-free assay,competition with immobilised ligand,0.1 µM,83
O=C(NCCCN1CCOCC1)c1ccc(Nc2nccc(-c3cc4ccccc4s3)n2)cc1,binding,competition with immobilised ligand,1 µM,58
O=C1NC(c2ccccn2)Sc2ccccc21 (stereo not shown),cell-free assay,competition with immobilised ligand,1 µM,100
COc1ccnn2ncc(-c3ccnc(N(C)C)n3)c12,binding,,1 µM,100
CN([C@@H]1CCc2c(CC(=O)O)c3ccccc3n2C1)S(=O)(=O)c1ccc(F)cc1,cell-free assay,competition with immobilised ligand,1 µM,100
CN(CCCC(F)(F)F)c1nccc(-c2cnn3ncccc23)n1,binding,,1 µM,100
C[C@H](c1ccnc(Nc2nc3ccc(-c4cc(N(C)C)ncn4)cc3[nH]2)c1)N1CCN(C(=O)CC(F)(F)F)CC1,cell-free assay,competition with immobilised ligand,0.1 µM,100
CCN1CCN(Cc2ccc(C(=O)Nc3ccc(C)c(Oc4ccc5c(c4)CC(=O)N5)c3)cc2C(F)(F)F)CC1,binding,competition with immobilised ligand,1 µM,100
N[C@H]1CCN(c2nccc(-c3cnn4ncccc34)n2)C1,binding,,1 µM,100
Nc1ncc2c(n1)-c1c([nH]c3ccc(C#CC4CC4)cc13)CCCC2,binding,competition with immobilised ligand,1 µM,91
CN(C)c1nccc(-c2cnc3ncccn23)n1,binding,,1 µM,100
O=C(Nc1c[nH]nc1C(=O)NC1CCNCC1)c1cc(F)cc(F)c1,binding,competition with immobilised ligand,1 µM,100
CN(C)c1nccc(-c2cnn3ncccc23)n1,binding,,1 µM,90
Cc1cnc(Nc2ccc(C(=O)N3CCC(N4CCCC4)CC3)cc2)nc1-c1cc2ccccc2s1,binding,competition with immobilised ligand,1 µM,69
C[C@@H]1CCN(c2nccc(-c3cnn4ncccc34)n2)C1,binding,,1 µM,100
O=c1nc(-c2ccccn2)sc2ccccc12,cell-free assay,competition with immobilised ligand,1 µM,91
c1cnn2ncc(-c3ccnc(N4CCC45COC5)n3)c2c1,binding,,1 µM,99
COc1cnc(Nc2cccc(S(N)(=O)=O)c2)nc1N1CCN(c2ccccc2)C(=O)C1,binding,competition with immobilised ligand,1 µM,100
